The source of these data is ChEMBL document CHEMBL5252513, “Identification of a Benzoisoxazoloazepine Inhibitor (CPI-0610) of the Bromodomain and Extra-Terminal (BET) Family as a Candidate for Human Clinical Trials” (J Med Chem, 2016).

SMILES strings stand for the structures. Activity calls are given as the source filed them. The rule behind the calls is not given here.

For one data set, the target named is T1, Peregrin (Homo sapiens, UniProt P55201).
T1 sequence (P55201 whole entry): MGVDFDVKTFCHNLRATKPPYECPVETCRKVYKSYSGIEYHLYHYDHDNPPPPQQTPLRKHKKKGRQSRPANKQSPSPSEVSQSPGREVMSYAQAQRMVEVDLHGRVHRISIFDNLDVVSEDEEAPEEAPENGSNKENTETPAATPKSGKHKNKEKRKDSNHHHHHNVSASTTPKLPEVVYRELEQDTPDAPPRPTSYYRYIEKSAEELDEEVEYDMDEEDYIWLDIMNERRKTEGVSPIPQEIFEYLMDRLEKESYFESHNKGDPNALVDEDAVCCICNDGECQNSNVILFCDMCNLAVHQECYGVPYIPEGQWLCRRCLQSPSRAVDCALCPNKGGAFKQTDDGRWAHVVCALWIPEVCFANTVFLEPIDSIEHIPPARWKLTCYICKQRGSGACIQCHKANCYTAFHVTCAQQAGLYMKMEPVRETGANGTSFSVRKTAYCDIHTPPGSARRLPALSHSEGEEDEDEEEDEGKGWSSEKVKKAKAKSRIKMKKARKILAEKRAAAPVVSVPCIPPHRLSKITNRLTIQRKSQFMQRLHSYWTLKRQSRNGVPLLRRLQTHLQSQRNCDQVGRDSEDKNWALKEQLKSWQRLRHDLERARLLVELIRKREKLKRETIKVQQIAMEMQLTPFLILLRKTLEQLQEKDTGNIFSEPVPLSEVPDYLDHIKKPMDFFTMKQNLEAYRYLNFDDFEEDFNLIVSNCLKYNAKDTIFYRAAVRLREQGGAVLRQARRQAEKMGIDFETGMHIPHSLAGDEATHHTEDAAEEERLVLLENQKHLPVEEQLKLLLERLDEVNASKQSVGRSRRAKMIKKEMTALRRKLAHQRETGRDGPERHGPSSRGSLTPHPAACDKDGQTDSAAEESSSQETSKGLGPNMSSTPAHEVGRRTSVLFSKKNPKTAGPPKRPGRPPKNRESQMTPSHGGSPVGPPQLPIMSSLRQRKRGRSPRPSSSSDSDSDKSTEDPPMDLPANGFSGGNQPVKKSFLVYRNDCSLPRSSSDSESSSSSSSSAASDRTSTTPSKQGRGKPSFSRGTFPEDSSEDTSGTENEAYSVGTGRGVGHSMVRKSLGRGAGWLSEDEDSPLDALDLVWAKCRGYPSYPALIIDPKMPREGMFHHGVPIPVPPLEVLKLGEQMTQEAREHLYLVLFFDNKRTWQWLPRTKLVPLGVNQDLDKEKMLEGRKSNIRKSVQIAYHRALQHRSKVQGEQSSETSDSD
Description: Binding affinity to BRPF1 bromodomain (unknown origin) incubated for 60 mins by TR-FRET assay.

Data set [1] addresses Histone acetyltransferase KAT2B (Homo sapiens, UniProt Q92831). The data set can be described thus: Displacement of biotinylated JQ1 from PCAF bromodomain (unknown origin) incubated for 20 mins by AlphaLISA assay.
Data set [2] is described as follows: Intrinsic clearance in human liver microsomes. The class given is ADME, Microsome. The conditions noted are these: read-out: CLH.
Data set [3] can be described thus: Intrinsic clearance in dog liver microsomes. The conditions noted are these: read-out: CLH. Type of data set: ADME, Canis lupus familiaris, Microsome.
Data set [4] in a line: Oral bioavailability in dog at 2.5 mg/kg. The conditions noted are these: in vivo. The class given is ADME, organism-based, Canis lupus familiaris.
The nature of data set [5]: AUC (0 to infinity) in dog at 2.5 mg/kg,po. Also noted: dose 2.5 mg/kg, route po. The conditions noted are these: in vivo. Type of data set: ADME, organism-based, Canis lupus familiaris.
The nature of data set [6]: Initial unbound plasma concentration in human patient with progression lymphoma at 300 mg,po QD and measured after 24 hrs. The class given is ADME. The conditions noted are these: in vivo.
Data set [7] can be described thus: Apparent oral clearance in human patient with progression lymphoma at 300 mg,po QD consecutively for 14 days. The class given is ADME. The conditions noted are these: in vivo, 336 h, time 14 day. In short, it runs like this: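 Phase I trial in patients with hematologic malignancies, oral dosing once daily with escalating cohorts; values are from the 300 mg dose on day 14. AUC0-24 was taken as exposure over 24 h. Apparent clearance was calculated as Dose/AUC0-24.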

The nature of data set [8]: Unbound Cmax in human patient with progression lymphoma at 300 mg,po QD consecutively for 14 days. The class given is ADME. The conditions noted are these: in vivo, 336 h, time 14 day. In short, it runs like this: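 Oral dosing in patients with hematologic malignancies, cycles at escalating doses; 300 mg cohort sampled at day 14. Unbound Cmax = free fraction × Cmax.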

Data set [9] in a line: Clearance in dog assessed as liver blood flow at 0.5 mg/kg,iv. Type of data set: ADME, organism-based, Canis lupus familiaris. The conditions noted are these: in vivo.
Data set [10] is described as follows: Total clearance in dog at 0.5 mg/kg,iv. Type of data set: ADME, organism-based, Canis lupus familiaris. The conditions noted are these: in vivo.
Data set [11] can be described thus: Cmax in mouse at 10 mg/kg,sc. Type of data set: ADME, organism-based. Set-up: dose 10 mg/kg, route sc. The conditions noted are these: in vivo.
The nature of data set [12]: Unbound AUC in mouse at 10 mg/kg,sc. The class given is ADME, organism-based. The conditions noted are these: in vivo.
Data set [13] addresses SWI/SNF-related matrix-associated actin-dependent regulator of chromatin subfamily A member 4 (Homo sapiens, UniProt P51532). Description: Binding affinity to BRG1 bromodomain (unknown origin) incubated for 60 mins by TR-FRET assay.
The target in data set [14] is Bromodomain-containing protein 8 (Homo sapiens, UniProt Q9H0E9). The data set can be described thus: Binding affinity to BRD8 bromodomain (unknown origin) incubated for 60 mins by TR-FRET assay.
Sequence of Bromodomain-containing protein 8 (Q9H0E9 whole entry, canonical isoform): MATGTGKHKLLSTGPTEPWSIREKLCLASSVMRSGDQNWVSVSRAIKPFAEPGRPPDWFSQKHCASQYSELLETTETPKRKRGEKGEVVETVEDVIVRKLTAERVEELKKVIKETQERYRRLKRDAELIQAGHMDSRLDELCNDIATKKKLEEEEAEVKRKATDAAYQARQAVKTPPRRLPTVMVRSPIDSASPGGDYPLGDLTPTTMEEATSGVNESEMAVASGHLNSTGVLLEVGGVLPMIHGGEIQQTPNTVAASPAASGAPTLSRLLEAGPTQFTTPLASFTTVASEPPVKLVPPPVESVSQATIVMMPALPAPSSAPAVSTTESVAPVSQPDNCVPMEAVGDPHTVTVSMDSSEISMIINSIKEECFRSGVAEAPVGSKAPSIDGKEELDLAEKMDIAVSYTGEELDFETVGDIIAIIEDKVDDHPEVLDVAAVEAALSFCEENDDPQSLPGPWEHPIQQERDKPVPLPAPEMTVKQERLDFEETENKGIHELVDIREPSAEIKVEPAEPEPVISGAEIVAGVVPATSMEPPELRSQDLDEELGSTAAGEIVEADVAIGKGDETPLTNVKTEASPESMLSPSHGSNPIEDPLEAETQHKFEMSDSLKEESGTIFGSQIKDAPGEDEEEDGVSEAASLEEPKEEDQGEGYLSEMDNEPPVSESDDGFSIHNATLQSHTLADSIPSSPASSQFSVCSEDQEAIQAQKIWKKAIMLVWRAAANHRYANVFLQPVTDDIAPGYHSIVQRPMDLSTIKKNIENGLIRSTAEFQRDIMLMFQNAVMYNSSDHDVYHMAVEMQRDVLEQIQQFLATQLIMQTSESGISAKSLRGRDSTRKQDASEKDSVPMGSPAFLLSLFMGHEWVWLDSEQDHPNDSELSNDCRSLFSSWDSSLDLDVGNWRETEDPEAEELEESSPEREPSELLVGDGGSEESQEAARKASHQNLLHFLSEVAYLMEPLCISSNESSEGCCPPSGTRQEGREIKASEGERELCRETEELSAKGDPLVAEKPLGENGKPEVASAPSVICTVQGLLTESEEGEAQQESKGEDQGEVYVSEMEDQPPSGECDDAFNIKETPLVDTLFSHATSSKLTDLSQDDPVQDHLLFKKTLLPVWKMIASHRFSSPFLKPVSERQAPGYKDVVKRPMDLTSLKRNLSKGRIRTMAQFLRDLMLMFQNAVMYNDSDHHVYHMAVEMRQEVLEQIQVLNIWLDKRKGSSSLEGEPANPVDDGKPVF
The test system of a further data set is Cytochrome P450. The data set can be described thus: Inhibition of CYP450 (unknown origin) at 10 uM. Type of data set: ADME, protein assay. The conditions noted are these: human. In outline: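 Cytochrome P450 activity tested with compound at 10 µM against a number of common isoforms; time-dependent inhibition also assessed.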
The next data set concerns MV4-11. Description: In vivo inhibition of BRD4 in human MV4-11 cells xenografted in BALB/c mouse assessed as reduction in cellular MYC mRNA expression level in plasma at 15 mg/kg,sc BID and measured for 8 to 12 hrs by PCR anlaysis. The conditions noted are these: time 8-12 hrs. Type of data set: functional, organism-based. In outline:
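Pharmacodynamic study in MV-4-11 AML mouse xenograft. Dosing was 15 mg/kg subcutaneous twice daily. At 4, 8 and 12 h after the second dose, MYC mRNA was measured against vehicle, and compound levels were measured in plasma and tumor. Free plasma concentration was estimated alongside total levels.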

The nature of data set [15]: Toxicity against BALB/c mouse plasma xenografted with human MV4-11 cells assessed as body weight loss at 30 mg/kg,po QD for 28 days. The class given is organism-based. The conditions noted are these: in vivo, 672 h, time 28 day. In outline: (§1)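 Body weight change (%) followed in MV-4-11 AML mouse xenograft during 28 days of oral single-agent dosing (30 mg/kg once or twice daily, 60 mg/kg once daily), vehicle PO BID as control.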

Data set [16] is described as follows: Toxicity against BALB/c mouse plasma xenografted with human MV4-11 cells assessed as body weight loss at 60 mg/kg,po QD for 28 days. Type of data set: organism-based. The conditions noted are these: in vivo, 672 h, time 28 day. In short, it runs like this: as §1
Data set [17] can be described thus: Toxicity in rat assessed as mild to moderate hyperglycemia at 2 to 20 mg/kg,po QD consecutive for 14 days followed by 2 weeks recovery period. The class given is organism-based. The conditions noted are these: in vivo, 336 h, dose 2-20 mg/kg, time 14 day. In short, it runs like this:
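Oral suspension given once daily for 14 consecutive days (rat 2, 6, 20 mg/kg; dog 2, 4, 6 mg/kg) in dose range-finding and GLP repeat-dose studies, GLP arms with an added 2-week recovery period; histopathology and clinical pathology findings recorded.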

Sequence of SWI/SNF-related matrix-associated actin-dependent regulator of chromatin subfamily A member 4 (P51532 whole entry): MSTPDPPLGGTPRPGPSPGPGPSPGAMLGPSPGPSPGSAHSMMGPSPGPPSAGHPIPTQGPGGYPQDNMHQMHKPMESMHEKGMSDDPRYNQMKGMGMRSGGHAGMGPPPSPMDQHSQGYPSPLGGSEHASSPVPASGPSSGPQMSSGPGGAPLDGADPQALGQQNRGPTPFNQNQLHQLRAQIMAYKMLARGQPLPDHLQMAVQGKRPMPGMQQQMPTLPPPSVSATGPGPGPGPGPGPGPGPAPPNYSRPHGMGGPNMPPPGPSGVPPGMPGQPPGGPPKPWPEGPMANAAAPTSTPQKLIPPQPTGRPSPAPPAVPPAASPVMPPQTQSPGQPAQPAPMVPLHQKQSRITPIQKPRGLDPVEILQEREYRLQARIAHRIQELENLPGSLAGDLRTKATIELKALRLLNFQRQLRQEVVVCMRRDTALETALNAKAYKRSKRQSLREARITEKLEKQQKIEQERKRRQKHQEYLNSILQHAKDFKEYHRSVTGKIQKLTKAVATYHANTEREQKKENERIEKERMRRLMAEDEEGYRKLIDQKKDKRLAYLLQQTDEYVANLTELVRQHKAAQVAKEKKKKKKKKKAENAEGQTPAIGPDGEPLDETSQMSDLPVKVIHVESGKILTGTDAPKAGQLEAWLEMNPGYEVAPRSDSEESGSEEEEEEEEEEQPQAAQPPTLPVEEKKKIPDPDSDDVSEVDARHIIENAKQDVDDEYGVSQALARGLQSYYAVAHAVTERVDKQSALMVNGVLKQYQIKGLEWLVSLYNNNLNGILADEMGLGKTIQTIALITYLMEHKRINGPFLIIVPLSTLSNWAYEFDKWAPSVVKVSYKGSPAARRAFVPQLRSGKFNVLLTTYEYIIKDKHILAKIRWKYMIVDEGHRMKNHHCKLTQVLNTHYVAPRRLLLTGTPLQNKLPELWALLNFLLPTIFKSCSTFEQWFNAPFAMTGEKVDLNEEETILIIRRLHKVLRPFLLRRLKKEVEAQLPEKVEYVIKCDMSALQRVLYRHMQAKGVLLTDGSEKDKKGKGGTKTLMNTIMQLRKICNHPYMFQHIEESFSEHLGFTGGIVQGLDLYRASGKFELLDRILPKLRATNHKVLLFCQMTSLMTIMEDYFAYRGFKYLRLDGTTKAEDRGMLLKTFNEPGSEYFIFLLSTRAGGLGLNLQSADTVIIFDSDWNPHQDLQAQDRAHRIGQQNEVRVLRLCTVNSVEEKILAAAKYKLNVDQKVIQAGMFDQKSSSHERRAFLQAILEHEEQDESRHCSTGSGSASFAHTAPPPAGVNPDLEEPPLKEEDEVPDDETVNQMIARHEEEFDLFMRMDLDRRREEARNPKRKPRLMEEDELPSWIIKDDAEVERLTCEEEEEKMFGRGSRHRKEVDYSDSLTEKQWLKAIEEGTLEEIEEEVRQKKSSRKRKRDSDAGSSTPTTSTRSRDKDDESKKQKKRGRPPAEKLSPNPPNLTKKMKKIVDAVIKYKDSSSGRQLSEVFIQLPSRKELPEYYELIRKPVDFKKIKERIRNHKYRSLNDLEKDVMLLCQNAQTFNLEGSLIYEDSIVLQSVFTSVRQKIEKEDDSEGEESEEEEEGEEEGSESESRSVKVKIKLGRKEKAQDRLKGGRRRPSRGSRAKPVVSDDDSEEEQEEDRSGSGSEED
Sequence of Histone acetyltransferase KAT2B (Q92831 whole entry): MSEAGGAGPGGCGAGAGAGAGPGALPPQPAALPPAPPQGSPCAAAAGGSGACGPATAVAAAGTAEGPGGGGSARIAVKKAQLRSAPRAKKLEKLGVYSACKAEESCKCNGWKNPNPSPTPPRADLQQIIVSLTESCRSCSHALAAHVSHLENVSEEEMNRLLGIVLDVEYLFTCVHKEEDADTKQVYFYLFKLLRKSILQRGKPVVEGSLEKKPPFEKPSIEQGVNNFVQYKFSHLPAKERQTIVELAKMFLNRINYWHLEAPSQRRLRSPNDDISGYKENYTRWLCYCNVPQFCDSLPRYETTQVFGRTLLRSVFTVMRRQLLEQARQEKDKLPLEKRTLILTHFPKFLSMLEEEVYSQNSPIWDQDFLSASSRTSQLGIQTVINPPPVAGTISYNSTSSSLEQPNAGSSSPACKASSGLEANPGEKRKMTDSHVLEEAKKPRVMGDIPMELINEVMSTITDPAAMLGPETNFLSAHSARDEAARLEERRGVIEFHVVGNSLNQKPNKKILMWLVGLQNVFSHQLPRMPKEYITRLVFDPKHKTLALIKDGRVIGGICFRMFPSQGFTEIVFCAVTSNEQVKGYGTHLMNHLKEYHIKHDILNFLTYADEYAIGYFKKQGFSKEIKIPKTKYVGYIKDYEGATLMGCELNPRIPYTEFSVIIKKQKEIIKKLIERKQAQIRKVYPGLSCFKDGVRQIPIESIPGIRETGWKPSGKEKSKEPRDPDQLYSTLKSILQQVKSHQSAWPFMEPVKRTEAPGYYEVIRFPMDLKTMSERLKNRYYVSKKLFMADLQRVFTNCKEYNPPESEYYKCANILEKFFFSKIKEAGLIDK

Regarding `Cc1noc2c1-c1ccccc1C(c1ccc(Cl)cc1)=N[C@H]2CC(N)=O` [PELABRESIB], the IC50 at Peregrin was > 20 µM; in data set [1], > 20 µM; in [13], > 20 µM; in data set [14], > 15 µM. Also, the predicted hepatic clearance is 10 mL/min/kg in data set [2] and 20 mL/min/kg in [3]. Moreover, in [4], the bioavailability turned out to be 45%. The compound also returned an AUC(0-inf) in [5] of 28 µM·h. The “C0(unbound)” value in [6] amounted to 0.011 µM. In addition, the CL/F in data set [7] was determined as 21 L/h. Besides, in data set [8], the fCmax worked out at 0.3 µM. Besides, the QH in data set [9] was 6%. The clearance in data set [10] is 1.83 mL/min/kg. This compound yielded a peak concentration (Cmax) in data set [11] of 8.4 µM. The fAUC in data set [12] was determined as 1.5 µM·h. Further, the “inhibition (INH)” value in the data set on Cytochrome P450 is recorded as “Not Active”. The inhibition result in the data set on MV4-11 is “inactive”. Moreover, the Activity entry in [15] is reported as “Non-Toxic”; in [16], “Non-Toxic”; in data set [17] it was “Toxic”.
